Measurements published in PMC6880868 (Cancer cell, 2019).
Read-outs that look alike come from different tables or passages of the source.

What was measured:
[1] = biological target: T1, STAT3 (Homo sapiens, UniProt P40763); experiment: STAT3 protein degradation in human cells; type: cell-based; details: for effect on SD-36-induced depletion of STAT3 protein: co-treatment with SD-36; for effect on the levels of STAT3 protein: 10 μM, 3 hr MOLM-16 or 24 hr SU-DHL-1
How it was run: (§1)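 Treated cells were lysed in cell lysis buffer, resolved by SDS-PAGE, transferred to PVDF and probed by immunoblotting.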
Target sequence in this assay (P40763 whole entry): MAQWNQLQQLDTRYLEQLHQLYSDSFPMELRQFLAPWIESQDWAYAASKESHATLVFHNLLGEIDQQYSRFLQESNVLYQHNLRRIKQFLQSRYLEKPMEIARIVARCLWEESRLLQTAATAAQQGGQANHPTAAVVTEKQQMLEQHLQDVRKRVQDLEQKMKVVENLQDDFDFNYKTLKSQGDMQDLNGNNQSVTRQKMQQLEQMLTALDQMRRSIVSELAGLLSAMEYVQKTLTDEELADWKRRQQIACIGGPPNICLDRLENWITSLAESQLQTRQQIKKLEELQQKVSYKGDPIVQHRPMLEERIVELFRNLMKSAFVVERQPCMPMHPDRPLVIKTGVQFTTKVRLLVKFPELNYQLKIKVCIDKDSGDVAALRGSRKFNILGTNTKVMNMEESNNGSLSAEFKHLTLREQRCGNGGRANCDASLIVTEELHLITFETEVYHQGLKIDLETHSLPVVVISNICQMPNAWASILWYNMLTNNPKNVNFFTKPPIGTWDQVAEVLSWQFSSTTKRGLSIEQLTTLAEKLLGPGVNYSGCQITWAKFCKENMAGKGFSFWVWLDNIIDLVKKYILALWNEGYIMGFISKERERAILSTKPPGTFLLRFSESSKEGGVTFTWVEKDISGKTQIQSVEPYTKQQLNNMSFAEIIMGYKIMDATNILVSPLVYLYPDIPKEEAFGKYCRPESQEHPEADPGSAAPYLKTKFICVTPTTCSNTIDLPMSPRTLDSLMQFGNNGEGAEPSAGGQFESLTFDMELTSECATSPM

[2] = biological target: transcriptional activity of STAT3; experiment: STAT3-luciferase reporter assay; type: cell-based, human
[3] = tested on: MOLM-16 and SU-DHL-1 cell lines; experiment: Cell cycle analysis by flow cytometry; type: cell-based, human; details: 1 μM, 48 hr
How it was run: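 After treatment, cells were washed twice in cold PBS and fixed overnight in 50% ethanol. They were stained 1 hr at 4°C with PI (50 μg/ml) plus DNase-free RNase A (0.2 μg/ml), then analysed by flow cytometry.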

[4] = tested on: MOLM-16 cells; experiment: RNA-seq analysis, MOLM-16; type: cell-based, human; details: MOLM-16, 24 hr
[5] = biological target: T1, STAT3; experiment: Pharmacodynamics: STAT3 protein in xenograft tumors; type: in vivo, NOD/SCID mice bearing human xenograft tumors; details: 100 mg/kg i.v.
Target sequence in this assay (P40763 whole entry): as above

[6] = tested on: SU-DHL-1; experiment: RNA-seq analysis, SU-DHL-1; type: cell-based, human; details: SU-DHL-1, 24 hr
[7] = biological target: monomeric and dimeric STAT3 protein (Homo sapiens, UniProt P40763); experiment: Native electrophoresis and immunoblotting of STAT3 monomer/dimer; type: cell-based; details: MOLM-16, 5 hr
Sequence of monomeric and dimeric STAT3 protein (P40763 whole entry): as above

[8] = biological target: T1, STAT3; experiment: Fluorescence polarization; type: binding
How it was run: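 Competitive fluorescence polarisation assay. Recombinant STAT3 (25 nM) was premixed 5 min with 2.5 nM 5-FAM-labelled STAT3 SH2-domain ligand. The mix was added to serially diluted test compound and read after 1 hr at room temperature. Buffer: 50 mM NaCl, 10 mM HEPES pH 7.5, 1 mM EDTA, 0.01% Triton X-100, 2 mM DTT. IC50 came from nonlinear regression and was converted to Ki.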
Target sequence in this assay (P40763 127-688): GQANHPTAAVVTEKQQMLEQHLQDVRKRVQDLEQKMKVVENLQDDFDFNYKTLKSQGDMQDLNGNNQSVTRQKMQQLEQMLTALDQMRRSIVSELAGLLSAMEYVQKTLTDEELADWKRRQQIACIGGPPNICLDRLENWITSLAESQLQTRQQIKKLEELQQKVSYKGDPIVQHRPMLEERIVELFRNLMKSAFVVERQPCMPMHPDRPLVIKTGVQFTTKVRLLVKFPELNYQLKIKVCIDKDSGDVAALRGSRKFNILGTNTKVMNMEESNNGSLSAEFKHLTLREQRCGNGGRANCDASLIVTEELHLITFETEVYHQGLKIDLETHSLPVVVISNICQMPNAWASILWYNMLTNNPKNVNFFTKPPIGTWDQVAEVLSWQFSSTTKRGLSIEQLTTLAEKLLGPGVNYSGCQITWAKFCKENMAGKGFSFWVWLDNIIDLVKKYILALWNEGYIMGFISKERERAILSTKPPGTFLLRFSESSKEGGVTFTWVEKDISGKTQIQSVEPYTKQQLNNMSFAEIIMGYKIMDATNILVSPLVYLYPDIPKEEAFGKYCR

[9] = tested on: MOLM-16 tumors; experiment: MOLM-16 xenograft efficacy; type: in vivo, NOD/SCID female mice; details: 100 mg/kg twice weekly for 4 weeks
How it was run: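 NOD/SCID female mice were injected subcutaneously in 5 mg/ml Matrigel with MOLM-16 (3 × 10^6), SU-DHL-1 (1 × 10^7) or SUP-M2 (1 × 10^7) cells. At about 150 mm3, mice were size-matched and randomised. Test compound or vehicle (10% PEG400 + 90% PBS) was given on the indicated schedules. Tumours were measured 2–3 times weekly, with volume = length×width²/2. TGI was calculated from group medians.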

[10] = biological target: STAT4 (Homo sapiens, UniProt Q14765); experiment: Bio-Layer Interferometry binding, STAT4
Sequence of STAT4 (Q14765 133-705): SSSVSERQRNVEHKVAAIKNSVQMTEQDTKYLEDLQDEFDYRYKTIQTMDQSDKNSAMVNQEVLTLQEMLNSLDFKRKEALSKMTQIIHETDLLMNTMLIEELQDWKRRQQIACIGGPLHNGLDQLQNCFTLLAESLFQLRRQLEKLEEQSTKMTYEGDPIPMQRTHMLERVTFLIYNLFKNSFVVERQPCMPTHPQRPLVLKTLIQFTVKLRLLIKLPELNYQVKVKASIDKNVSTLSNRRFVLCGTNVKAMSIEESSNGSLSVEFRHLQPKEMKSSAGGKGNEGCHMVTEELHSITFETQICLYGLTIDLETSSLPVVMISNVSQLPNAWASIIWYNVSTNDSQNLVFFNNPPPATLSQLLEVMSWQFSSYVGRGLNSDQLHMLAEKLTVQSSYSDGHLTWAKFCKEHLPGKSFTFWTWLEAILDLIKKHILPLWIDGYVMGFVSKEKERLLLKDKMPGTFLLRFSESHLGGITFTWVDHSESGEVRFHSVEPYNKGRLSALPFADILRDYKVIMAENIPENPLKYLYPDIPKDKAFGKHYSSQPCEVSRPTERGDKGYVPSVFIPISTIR
How it was run: (§2)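 Purified recombinant human STAT proteins were biotinylated, then direct binding of the test compound was measured by Bio-Layer Interferometry to give Kd.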

[11] = biological target: STAT1 (Homo sapiens, UniProt P42224); experiment: Bio-Layer Interferometry binding, STAT1
Sequence of STAT1 (P42224 132-713): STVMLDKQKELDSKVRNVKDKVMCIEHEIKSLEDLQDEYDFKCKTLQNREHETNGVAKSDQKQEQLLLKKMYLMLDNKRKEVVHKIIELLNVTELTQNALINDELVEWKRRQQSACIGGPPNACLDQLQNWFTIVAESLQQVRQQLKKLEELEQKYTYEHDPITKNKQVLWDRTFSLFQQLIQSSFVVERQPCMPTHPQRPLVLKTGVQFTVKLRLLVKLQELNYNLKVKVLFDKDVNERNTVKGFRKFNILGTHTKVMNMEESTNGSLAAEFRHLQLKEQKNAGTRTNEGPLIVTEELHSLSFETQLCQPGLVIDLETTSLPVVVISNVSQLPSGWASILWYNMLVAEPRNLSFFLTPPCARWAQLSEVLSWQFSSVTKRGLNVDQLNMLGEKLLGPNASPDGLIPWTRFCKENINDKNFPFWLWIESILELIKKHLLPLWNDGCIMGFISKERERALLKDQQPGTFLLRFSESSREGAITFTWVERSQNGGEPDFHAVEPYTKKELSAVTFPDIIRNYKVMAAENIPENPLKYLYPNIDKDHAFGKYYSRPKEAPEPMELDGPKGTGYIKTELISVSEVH
How it was run: as §2

[12] = tested on: c-Myc; STAT3 Y705 phosphorylation; experiment: Immunoblotting of c-Myc and pSTAT3; type: cell-based, human; details: concentrations as high as 10 μM
How it was run: as §1

[13] = biological target: DNA binding activity of STAT3 (Homo sapiens, UniProt P40763); experiment: STAT3 DNA binding activity assay on nuclear extracts; type: cell-based; details: 10 μM, 8 hr, MOLM-16 and SU-DHL-1
Sequence of DNA binding activity of STAT3 (P40763 whole entry): as the sequence (P40763 whole entry) above
How it was run: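 Nuclear extraction: cells were swelled 15 min on ice in hypotonic HEPES pH 7.9/10 mM KCl buffer with DTT and phosphatase/protease inhibitors. NP-40 was added (0.5% final), and nuclei were extracted 15 min at 4°C in 0.4 M NaCl HEPES buffer, then cleared at 5,000 × g. ELISA: 5 μg extract was bound 1 hr at room temperature in TransAM STAT ELISA wells. Wells then received STAT antibody (1:1000, 1 hr), HRP secondary (1 hr) and colour development.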

[14] = biological target: T1, STAT3; experiment: Bio-Layer Interferometry binding, STAT3
How it was run: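 Recombinant human STAT3 was biotinylated and binding measured by Bio-Layer Interferometry for Kd. Selectivity was taken from Kd values against other STATs.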
Target sequence in this assay (P40763 127-688): as the sequence (P40763 127-688) above

[15] = tested on: ~5500 proteins quantified in each cell line; experiment: Multiplexed quantitative proteomics in cell lines; type: cell-based, human; details: 10 μM, 2.5 hr, three cell lines, p≤0.05
How it was run: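 Cells were exposed to test compound, then analysed by multiplexed quantitative proteomics. Significance was assessed by Student's t-test.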

[16] = tested on: leukemia and lymphoma cell lines; experiment: 4-day CellTiter Glo cell viability assay, leukemia and lymphoma cell line panel; type: cell-based, human
[17] = tested on: MOLM-16; experiment: 4-day CellTiter Glo cell viability assay, MOLM-16; type: cell-based; details: Homo sapiens, MOLM16, 96 h, read-out: IC50, growth inhibition
[18] = Homo sapiens, MOLM16, 24 h, read-out: IC50, transcriptional activity of STAT3
[19] = Homo sapiens, read-out: IC50, inhibition of transcriptional activity of STAT3

SMILES: NS(=O)(=O)OC[C@@H]1C[C@@H](n2ccc3c(N[C@H]4CCc5ccccc54)ncnc32)C[C@@H]1O [MLN4924, reference compound]
- effect on SD-36-induced depletion of STAT3 protein [1]: blocked

SMILES: CN1C(=O)CCC(N2Cc3c(C#CCCCCCC(=O)N4CC[C@H]5CC[C@@H](C(=O)N[C@@H](CCC(N)=O)C(=O)NC(c6ccccc6)c6ccccc6)N5C(=O)[C@@H](NC(=O)c5cc6cc(C(F)(F)P(=O)(O)O)ccc6[nH]5)C4)cccc3C2=O)C1=O (stereo partly drawn) [SD-36Me, ((2-(((5S,8S,10aR)-8-(((S)-5-amino-1-(benzhydrylamino)-1,5-dioxopentan-2-yl)carbamoyl)-3-(8-(2-(1-methyl-2,6-dioxopipehdin-3-yl)-1-oxoisoindolin-4-yl)oct-7-ynoyl)-6-oxodecahydropyrrolo[1,2-a][1,5]diazocin-5-yl)carbamoyl)-1H-indol-5-yl)difluoromethyl)phosphonic acid]
- IC50 ([2]; read-out: IC50, transcriptional activity of STAT3, MOLM-16 STAT3-dependent luciferase reporter cell line, 24 hr): ~10 µM
- cell cycle effect [3]: modest G1 arrest
- genes up- or down-regulated ≥2-fold (p≤0.05), total [4]: 13 genes
- effect on protein levels of STAT3 in MOLM-16 tumors [5]: no significant effect
- effect on the levels of STAT3 protein [1]: no significant effect
- genes differentially regulated (≥2-fold, p≤0.05) [6]: 28 genes
- concentration diminishing STAT3 dimers [7]: ~ 10 μM

SMILES: CN1CC[C@H]2CC[C@@H](C(=O)N[C@@H](CCC(N)=O)C(=O)NCc3ccccc3)N2C(=O)[C@@H](NC(=O)c2cc3cc(C(F)(F)P(=O)(O)O)ccc3[nH]2)C1 [SI-108, ((2-(((5S,8S,10aR)-8-(((S)-5-amino-1-(benzylamino)-1,5-dioxopentan-2-yl)carbamoyl)-3-methyl-6-oxodecahydropyrrolo[1,2-a][1,5]diazocin-5-yl)carbamoyl)-1H-indol-5-yl)difluoromethyl)phosphonic acid]
- IC50 [2, 18]: ~10 µM
- IC50 [2, 19]: ~3 µM
- Ki [8]: 0.011 µM
- effect on SD-36-induced depletion of STAT3 protein [1]: blocked

SMILES: CC(=O)N1CC[C@H]2CC[C@@H](C(=O)N[C@@H](CCC(N)=O)C(=O)NC(c3ccccc3)c3ccccc3)N2C(=O)[C@@H](NC(=O)c2cc3cc(C(F)(F)P(=O)(O)O)ccc3[nH]2)C1 [SI-109, ((2-(((5S,8S,10aR)-3-acetyl-8-(((S)-5-amino-1-(benzhydrylamino)-1,5-dioxopentan-2-yl)carbamoyl)-6-oxodecahydropyrrolo[1,2-a][1,5]diazocin-5-yl)carbamoyl)-1H-indol-5-yl)difluoromethyl)phosphonic acid]
- effect on the growth of MOLM-16 tumors [9]: no effect
- Kd [10]: 1 to 2 µM
- Kd [11]: 1 to 2 µM
- IC50 [2, 18]: ~10 µM
- IC50 [2, 19]: ~3 µM
- inhibition of STAT3 Y705 phosphorylation and suppression of c-Myc expression [12]: ineffective
- Ki [8]: 0.009 µM
- DNA binding activity of STAT3 [13]: only modestly reduces
- Kd [14]: ~0.05 µM
- binding selectivity for STAT3 over STAT1 and STAT4 ([14]; BLI Kd): ~ 20 fold
- proteome-wide selectivity [15]: no measurable effect
- cell lines with moderate growth-inhibitory activity ([16]; 18 leukemia and lymphoma cell lines): 1 of these 18
- growth-inhibitory activity in a large number of human cancer cell lines ([16]; initial testing): no appreciable growth-inhibitory activity
- IC50 [17]: ~3 µM
- effect on protein levels of STAT3 in MOLM-16 tumors [5]: no significant effect
- effect on the levels of STAT3 protein [1]: no significant effect
- concentration diminishing STAT3 dimers [7]: ~ 10 μM

SMILES: CC(C)C[C@H](NC(=O)[C@H](CCc1ccccc1)NC(=O)CN1CCOCC1)C(=O)N[C@@H](Cc1ccccc1)C(=O)N[C@@H](CC(C)C)C(=O)[C@@]1(C)CO1 [carfilzomib, reference compound]
- effect on SD-36-induced depletion of STAT3 protein [1]: blocked

SMILES: NC(=O)CC[C@H](NC(=O)[C@@H]1CCC2CCCC[C@H](NC(=O)c3cc4cc(OP(=O)(O)O)ccc4[nH]3)C(=O)N21)C(=O)NCc1ccccc1 (stereo partly drawn) [compound 2, 2-((3S,6S)-3-((S)-5-Amino-1-(benzylamino)-1,5-dioxopentan-2-ylcarbamoyl)-5-oxodecahydropyrrolo[1,2-a]azocin-6-ylcarbamoyl)-1H-indol-5-yl dihydrogen phosphate]
- suppressing STAT3 activity in cells ([2]; cells): ineffective
- Ki [8]: 0.039 µM

SMILES: NC(=O)CC[C@H](NC(=O)[C@@H]1CCC2CCCC[C@H](NC(=O)c3cc4cc(C(F)(F)P(=O)(O)O)ccc4[nH]3)C(=O)N21)C(=O)NCc1ccccc1 (stereo partly drawn) [compound 3, (2-((3S,6S)-3-((S)-5-Amino-1-(benzylamino)-1,5-dioxopentan-2-ylcarbamoyl)-5-oxodecahydropyrrolo[1,2-a]azocin-6-ylcarbamoyl)-1H-indol-5-yl)difluoromethylphosphonic acid]
- Ki [8]: 0.007 µM
- binding potency relative to compound 2 ([8]; Ki ratio): 5 times

SMILES: Nc1cccc2c1CN(C1CCC(=O)NC1=O)C2=O (centres unmarked) [lenalidomide, reference compound]
- effect on STAT3 transcriptional activity ([2]; MOLM-16 STAT3 reporter, 24 hr): no significant effect
- IC50 ([16]; Homo sapiens, read-out: IC50, proliferation): > 10 µM
- IC50 [17]: ~4 µM
- effect on SD-36-induced depletion of STAT3 protein [1]: blocked
